Experimental findings from ChEMBL document CHEMBL4825764, “Flavonoid Monomers as Potent, Nontoxic, and Selective Modulators of the Breast Cancer Resistance Protein (ABCG2)” (J Med Chem, 2021) are described below.

Calls of active or inactive are those of the source. The calls are words filed in the database; no cut-off is given here.

For series [1], the species on record is Homo sapiens. The series can be described thus: Selectivity index, ratio of EC50 for inhibition of P-gp (unknown origin) expressed in LCC6MDR cells assessed as reversal of mitoxantrone resistance to EC50 for inhibition of BCRP (unknown origin) expressed in HEK293/R2 cells assessed as reversal of mitoxantrone resistance. Type of series: cell-based. The gist of the method: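 Selectivity index is the EC50 in 2008/MRP1 or LCC6MDR divided by the EC50 in HEK293/R2. All three lines were measured by 5-day mitoxantrone co-incubation with modulator, with MTS/PMS read-out at 490 nm.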

In series [2] the target is T1, Broad substrate specificity ATP-binding cassette transporter ABCG2 (Homo sapiens, UniProt Q9UNQ0).
T1 sequence (Q9UNQ0 whole entry): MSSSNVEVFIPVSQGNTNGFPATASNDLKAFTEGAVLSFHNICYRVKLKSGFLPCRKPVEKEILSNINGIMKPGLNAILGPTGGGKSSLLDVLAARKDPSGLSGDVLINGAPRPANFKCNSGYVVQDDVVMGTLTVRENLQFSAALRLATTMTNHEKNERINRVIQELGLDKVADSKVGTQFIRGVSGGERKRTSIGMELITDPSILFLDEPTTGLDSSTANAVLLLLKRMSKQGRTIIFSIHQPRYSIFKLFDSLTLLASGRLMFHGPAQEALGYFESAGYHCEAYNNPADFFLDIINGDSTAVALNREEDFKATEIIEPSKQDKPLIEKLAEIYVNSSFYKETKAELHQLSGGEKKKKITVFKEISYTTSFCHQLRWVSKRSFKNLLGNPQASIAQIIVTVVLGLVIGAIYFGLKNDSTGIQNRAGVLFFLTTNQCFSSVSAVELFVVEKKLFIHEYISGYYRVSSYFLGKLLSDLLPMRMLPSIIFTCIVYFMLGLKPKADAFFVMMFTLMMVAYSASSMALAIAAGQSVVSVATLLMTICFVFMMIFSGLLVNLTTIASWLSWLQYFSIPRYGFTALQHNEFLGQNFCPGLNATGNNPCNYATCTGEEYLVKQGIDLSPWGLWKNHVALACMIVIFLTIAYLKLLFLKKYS
As to the kind of experiment: Inhibition of BCRP (unknown origin) expressed in HEK293/R2 cells assessed as fold increase in mitoxantrone accumulation at 1 uM after 4 days by flow cytometry analysis. Type of series: cell-based. The note with it: hek293/r2, 96 h, time 4 day. The gist of the method: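 HEK293/R2 cells were treated 4 days at 37 °C with 1 μM modulator or 0.1% DMSO, washed, then given the mitoxantrone accumulation assay with flow cytometry read-out. Data are relative to DMSO, N = 5 independent experiments.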
(In general: Flow cytometry measures light scatter and fluorescence of single cells or particles in a stream.)

The subject of series [3] is L929. The series can be described thus: Cytotoxicity against mouse L929 cells assessed as reduction in cell viability. Type of series: cell-based.
The target in series [4] is T2, BCRP (ABCG2) ATPase (Homo sapiens, UniProt Q9UNQ0).
T2 sequence (Q9UNQ0 whole entry): T1 sequence (Q9UNQ0 whole entry)
As to the kind of experiment: Effect on vanadate sensitive BCRP ATPase activity in human S1-M1-80 cell membranes preincubated for 30 mins followed by ATP addition and measured after 1 hr by colorimetric assay.

The target in series [5] is T1, Broad substrate specificity ATP-binding cassette transporter ABCG2. As to the kind of experiment: Inhibition of BCRP (unknown origin) expressed in human HEK293/R2 cells assessed as increase in intracellular mitoxantrone accumulation by measuring fold change at 1 uM after 2 hrs in presence of mitoxantrone by flow cytometry analysis relative to control. Conditions: hek293/r2, 2 h. Type of series: cell-based. The gist of the method: (§1)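 5 × 10^5 HEK293/pcDNA3.1 or HEK293/R2 cells in 1 mL were incubated 2 hr at 37 °C with 50 μM topotecan or 5 μM mitoxantrone plus 1 or 2 μM modulator, with DMSO as the vehicle control. Cells were washed in cold PBS and resuspended in FACS buffer. Flow cytometry read FL1 (topotecan) or FL4 (mitoxantrone) over 50,000 events, normalized to wild-type cells.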

Series [6] has the same target. As to the kind of experiment: Inhibition of BCRP (unknown origin) expressed in human HEK293/R2 cells assessed as increase in intracellular mitoxantrone accumulation by measuring fold change at 2 uM after 2 hrs in presence of mitoxantrone by flow cytometry analysis relative to control. The note with it: hek293/r2, 2 h. Type of series: cell-based. Summed up: as §1
The target is the same in series [7]. As to the kind of experiment: Inhibition of BCRP (unknown origin) expressed in HEK293/R2 cells assessed as reduction in BCRP protein level at 1 uM after 4 days by Western blot analysis. The note with it: hek293/r2, 96 h. (In general: Immunoblotting shows a protein as a band on a membrane.)
The species entered for series [8] is Homo sapiens. The series can be described thus: Selectivity index, ratio of EC50 for inhibition of MRP1 (unknown origin) expressed in 2008/MRP1 cells assessed as reversal of doxorubicin resistance to EC50 for inhibition of BCRP (unknown origin) transfected in HEK293/R2 cells assessed as reversal of topotecan resistance. Type of series: cell-based. Summed up:
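Selectivity index is the EC50 against the other transporter's line divided by the EC50 in the BCRP line. All values come from 5-day MTS reversal assays. These use topotecan in HEK293/R2 (0–2000 nM) or MCF7-MX100 (0–100 μM), doxorubicin in 2008/MRP1, and paclitaxel in LCC6MDR, each with modulator at 0–1000 nM.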

Series [9] concerns the target T3, BCRP (ABCG2) (Homo sapiens, UniProt Q9UNQ0).
T3 sequence (Q9UNQ0 whole entry): T1 sequence (Q9UNQ0 whole entry)
The series can be described thus: Inhibition of BCRP (unknown origin) expressed in HEK293/R2 cells assessed as conformational change by measuring increase in 5D3 shift at 1 uM preincubated for 15 mins followed by FITC mouse antihuman BCRP antibody addition measured after 30 mins by flow cytometry analysis. Type of series: cell-based. The note with it: HEK293/R2 cells expressing BCRP, time 45 min. The gist of the method:
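5 × 10^5 HEK293/R2 cells in FACS buffer were shaken 15 min at 37 °C with 1 μM compound. FITC 5D3 anti-BCRP was then added for 30 min at 37 °C and fluorescence read by flow cytometry on FL1. Compound-only background was subtracted and the untreated DMSO shift removed. Result is % of the 1 μM Ko143-induced shift.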

For series [10], the target named is T1, Broad substrate specificity ATP-binding cassette transporter ABCG2. The series can be described thus: Inhibition of BCRP (unknown origin) expressed in human HEK293/R2 cells assessed as increase in intracellular topotecan accumulation by measuring fold change at 2 uM after 2 hrs in presence of topotecan by flow cytometry analysis relative to control. Type of series: cell-based. Conditions: hek293/r2, 2 h. Summed up:
as §1

For series [11] the target is unchanged. As to the kind of experiment: Inhibition of BCRP (unknown origin) expressed in human HEK293/R2 cells assessed as increase in intracellular topotecan accumulation by measuring fold change at 1 uM after 2 hrs in presence of topotecan by flow cytometry analysis relative to control. Type of series: cell-based. The note with it: hek293/r2, 2 h. Summed up: as §1

The test system of series [12] is HEK293. The series can be described thus: Effect on BCRP protein expression in human HEK293/R2 cells at 1 to 3 uM after 24 hrs by flow cytometric analysis. Type of series: functional, cell-based. Conditions: dose 1-3 µM. The gist of the method: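 HEK293/R2 and HEK293/pcDNA3.1 cells were exposed to 0, 1 or 3 μM compound for 24 hr, with 0.1–0.3% DMSO as solvent control. Cells were trypsinized and stained with FITC anti-human BCRP for 45 min at 4 °C, with an IgG2b-FITC isotype control. Surface signal was read by flow cytometry on FL1 over 50,000 events.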

On to `COC(=O)c1cccc(COc2c(-c3ccc(OCCCCc4cn(Cc5ccccc5)nn4)cc3)oc3ccccc3c2=O)c1`, for which the Ratio EC50 was determined as 52 in [1] and 143 in series [8]. Also, the “fold change (FC)” value in [2] was determined as 3.8; in series [5] it was 5.9; in series [6], 5.7; in [10], 6.8; in series [11] it was 8.1. For the same compound, in series [3], the IC50 is > 100 µM. Further, the activity at 1 h in series [4] turned out to be 120%. Moreover, the “inhibition (INH)” value in series [7] is given as “Not Active”. For the same compound, in series [9], the inhibition at 0.5 h, 1 µM came out at 100%. For the same compound, the Activity entry in series [12] was “inactive”.

In general, IC50 refers to the concentration that inhibits the measured activity by half. The inhibition is the percentage by which the read-out fell short of the control.
